For data set [1], the system named is Rattus norvegicus. The data set can be described thus: AUC in intragastrically dosed rat assessed as total metabolite level at 0.09 mmol/kg after 10 mins. In kind it is ADME, organism-based, Plasma. Also noted: dose 0.09 mmol/kg, time < 0.166667 hr, route intragastric. The following applies: in vivo, po. The gist of the method:
(§1)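 Rats received intragastric doses, with the same animals given both resveratrol and the derivative to limit individual variability. Blood was sampled over time. Circulating resveratrol and its sulfate and glucuronide conjugates were identified by HPLC–UV at 320 nm and LC–MS against synthesized phase II metabolite standards, confirmed by enzymatic treatment. Cmax and AUC were taken from concentration–time curves.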

For data set [2], the system named is Rattus norvegicus. The data set can be described thus: AUC in intragastrically dosed rat assessed as resveratrol disulfate level at 0.09 mmol/kg after 10 mins. Format: ADME, organism-based, Plasma. Also noted: time < 0.166667 hr, dose 0.09 mmol/kg, route intragastric. The following applies: in vivo, po. The gist of the method: as §1
Data set [3] is described as follows: Solubility in water at room temperature. Format: physicochemical.
Data set [4] is described as follows: Chemical stability in 1N HCl solution assessed as compound remaining at 37degC. Format: physicochemical. The following applies: buffer. The gist of the method: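 The compound was incubated in 1 N HCl at 37 °C for 6 h and analysed by LC–MS. The amount remaining is expressed as % of the initial molar amount.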
The subject of data set [5] is Rattus norvegicus. Briefly: AUC in intragastrically dosed rat assessed as resveratrol glucuronide level at 0.09 mmol/kg after 10 mins. To be noted: in vivo, po. More on the design: time < 0.166667 hr, dose 0.09 mmol/kg, route intragastric. Format: ADME, organism-based, Plasma. Put shortly:
as §1

Data set [6] has as its system Rattus norvegicus. Briefly: AUC in intragastrically dosed rat assessed as resveratrol level at 0.09 mmol/kg after 10 mins. In kind it is ADME, organism-based, Plasma. Also noted: time < 0.166667 hr, dose 0.09 mmol/kg, route intragastric. The following applies: in vivo, po. The gist of the method: as §1
The subject of data set [7] is Rattus norvegicus. The data set can be described thus: AUC in intragastrically dosed rat assessed as resveratrol sulfate level at 0.09 mmol/kg after 10 mins. Format: ADME, organism-based, Plasma. Also noted: dose 0.09 mmol/kg, time < 0.166667 hr, route intragastric. To be noted: in vivo, po. Put shortly:
as §1

Data set [8] in a line: Cmax in intragastrically dosed rat at 0.09 mmol/kg after 10 mins. More on the design: dose 0.09 mmol/kg, route intragastric. Format: ADME, organism-based. To be noted: in vivo, po. Put shortly: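 Rats dosed intragastrically, with the same animals receiving both resveratrol and the glucosylsuccinyl derivative. Blood was sampled over time. Circulating species were identified by HPLC-UV at 320 nm and LC–MS against synthesized phase II metabolite standards (sulfates, glucuronides), with confirmation by enzymatic treatment. Cmax was read from concentration–time curves.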

Data set [9] can be described thus: Solubility in pH 9 buffer. In kind it is physicochemical.

For orientation: solubility means the dissolved amount per volume that the medium holds. A low value points to little dissolved substance. One may read the Cmax as the maximum level reached in the sampled fluid or tissue.

Values after ≈ are worked out from the molar mass of the structure shown.

As to `O=C(CCC(=O)O[C@@H]1[C@@H](O)[C@@H](O)O[C@H](CO)[C@H]1O)Oc1ccc(/C=C/c2cc(OC(=O)CCC(=O)O[C@@H]3[C@@H](O)[C@@H](O)O[C@H](CO)[C@H]3O)cc(OC(=O)CCC(=O)O[C@@H]3[C@@H](O)[C@@H](O)O[C@H](CO)[C@H]3O)c2)cc1`, the AUC in the data set on Rattus norvegicus [1] turned out to be 51.8 µM·h; in the data set on Rattus norvegicus [2], 27 µM·h; in the data set on Rattus norvegicus [5], 21.2 µM·h; in the data set on Rattus norvegicus [6] it was 0.2 µM·h; in the data set with Rattus norvegicus [7], 3.5 µM·h. This compound also had a solubility in data set [3] of 90 mg/mL (≈ 88.7 mM). Moreover, the Stability in data set [4] is reported as 80%.
For the compound `Oc1ccc(/C=C/c2cc(O)cc(O)c2)cc1` [RESVERATROL], the Cmax in [8] amounted to 1200 nM. The AUC in the data set on Rattus norvegicus [1] is 53.4 µM·h; in the data set with Rattus norvegicus [2], 14.4 µM·h; with Rattus norvegicus [5], 35.5 µM·h; in the data set on Rattus norvegicus [6] it was 1.1 µM·h; in the data set on Rattus norvegicus [7], 2.4 µM·h.
Regarding `C[C@@H]1O[C@@H](OC[C@H]2O[C@@H](Oc3c(-c4ccc(O)c(O)c4)oc4cc(O)cc(O)c4c3=O)[C@H](O)[C@@H](O)[C@@H]2O)[C@H](O)[C@H](O)[C@H]1O` [RUTIN], in data set [9], the solubility is 2.3 mg/mL (≈ 3.77 mM).

These data come from ChEMBL document CHEMBL1154379, “Soluble polyphenols: synthesis and bioavailability of 3,4',5-tri(alpha-D-glucose-3-O-succinyl) resveratrol” (Bioorg Med Chem Lett, 2009).
